Active and inactive are the calls of the source. Unless noted, the rule behind the calls is not given here.
Tests used:
[1] = Kinetic aqueous solubility of the compound in pH 7.4 PBS buffer at 150 uM measured after 6 hrs by shake flask method; format: physicochemical; conditions: read-out: Kinetic_solubility
Outline: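 μSOL kinetic solubility. 10 mM DMSO stocks were diluted with 1-propanol cosolvent to 150 μM final in aqueous pH 7.4 and equilibrated 6 h at room temperature. After filtration, filtrate concentration was read by UV absorbance against a 17 μM reference.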

[2] = Volume of distribution at steady state in CD-1 mouse at 10 mg/kg, iv and measured up to 24 hrs by LC/MS-MS analysis; format: ADME, organism-based; conditions: in vivo
Outline: (§1)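 Male CD1 mice, about 6–8 weeks old and 20–30 g, received 10 mg/kg IV in 0.1 M NaOH in PBS adjusted to pH 7–8.5, made fresh on the day of dosing. Three mice per cohort. Blood was taken from the dorsal metatarsal vein at 5, 15, 30 min and 1, 2, 4, 8, 12, 24 h into heparin tubes. Plasma was spun at 4 °C, stored at –75 °C and analysed by LC–MS/MS. For IV dosing Cmax = C0.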

MIA PaCa-2 = assay: Cytotoxicity against human MIA PaCa-2 cells assessed as reduction in cell viability after 48 hrs by CellTiter-Glo assay; format: functional, cell-based; conditions: MIA PaCa-2, 48 h
[3] = Genotoxicity in Salmonella typhimurium by Ames test; format: toxicity; conditions: salmonella enterica subsp. enterica serovar typhimurium
[4] = target: Voltage-gated inwardly rectifying potassium channel KCNH2 (Homo sapiens, UniProt Q12809); assay: Inhibition of human ERG by patch clamp method; conditions: dose >10 µM
Sus scrofa = organism: Sus scrofa; assay: Inhibition of porcine heart MDH using malic acid as substrate preincubated for 10 mins followed by substrate addition and measured after 5 mins by resazurin based fluorescence based assay; conditions: time 15.0 min
[5] = target: T1, L-lactate dehydrogenase A chain (Homo sapiens, UniProt P00338); assay: Inhibition of recombinant human LDHA using sodium pyruvate as substrate preincubated for 5 mins followed by diaphorase/resazurin addition and measured after 20 mins by fluorescence based assay
[6] = Half life in rat liver microsomes at 1 uM in presence of NADPH by LC-MS/MS; format: ADME, Microsome
[7] = Half life in rat liver cytoplasm; format: ADME, subcellular
[8] = Terminal half life in CD-1 mouse at 10 mg/kg, iv and measured up to 24 hrs by LC/MS-MS analysis; format: ADME, organism-based; conditions: in vivo; outline: as §1
[9] = Cmax in CD-1 mouse at 10 mg/kg, iv and measured up to 24 hrs by LC/MS-MS analysis; format: ADME, organism-based; design: route intravenous, dose 10 mg/kg, time <=24; conditions: in vivo; outline: as §1
[10] = target: L-lactate dehydrogenase B chain (Homo sapiens) (UniProt P07195); assay: Inhibition of recombinant human LDHB using sodium pyruvate as substrate preincubated for 5 mins followed by diaphorase/resazurin addition and measured after 20 mins by fluorescence based assay
[11] = Half life in human liver cytoplasm; format: ADME, subcellular
[12] = Half life in mouse liver cytoplasm; format: ADME, subcellular
[13] = Protein binding in mouse plasma assessed as free fraction; format: ADME, cell-free
[14] = target: T1, L-lactate dehydrogenase A chain; assay: Binding affinity to human His-tagged LDHA by SPR analysis
Outline: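 SPR on a Mass-1 instrument gave K_D and k_off. Residence time τ was calculated as 1/k_off (s⁻¹).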

[15] = Half life in human liver microsomes at 1 uM in presence of NADPH by LC-MS/MS; format: ADME, Microsome
Outline: (§2)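 Time-course stability in human or mouse liver microsomes, or mouse hepatocytes, in the presence of NADPH and UDPGA. Parent compound was monitored at five time points to derive T1/2.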

[16] = Permeability of compound at pH 7.4 […] incubated for 1 hr by PAMPA-BBB assay; format: ADME; conditions: pH 7.4, 1 h
Outline: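 Double-sink PAMPA with 10% porcine brain lipid extract in phospholipid/alkane membrane. 10 mM DMSO stocks were diluted to 0.05 mM at pH 7.4 and stirred 1 h at room temperature. Donor and acceptor were quantified by UV against reference and blank. Results in 10⁻⁶ cm/s.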

[17] = Metabolic stability in dog hepatocytes; format: ADME, cell-based, Canis lupus familiaris, Hepatocyte
Cytochrome P450 = assay: Induction of CYP450 (unknown origin) at 10 uM; format: ADME, protein assay; conditions: human
[18] = AUClast in CD-1 mouse at 10 mg/kg, iv and measured up to 24 hrs by LC/MS-MS analysis; format: ADME, organism-based; design: route intravenous, dose 10 mg/kg, time <=24; conditions: in vivo; outline: as §1
[19] = target: T1, L-lactate dehydrogenase A chain; assay: Inhibition of LDHA in human A673 cells assessed as decrease in lactate production incubated for 2 hrs by lactate oxidase-coupled fluorescence based assay; format: cell-based
[20] = target: T1, L-lactate dehydrogenase A chain; assay: Inhibition of LDHA in human A673 cells assessed as decrease in extracellular acidification rate at 0.5 to 5 uM preincubated for 1 hr followed by glucose/oligomycin/2-DG addition at 48 mins by seahorse XF GST based assay; format: cell-based; conditions: dose microM 0.5-5, time 108.0 min
Outline: (§3)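 A673 cells in DMEM with 10% FBS were plated 24 h ahead, then switched to Seahorse basic DMEM with 2 mM glutamine, pH 7.4, and held 1 h at 37 °C without CO2. ECAR was recorded after inhibitor injection at increasing concentrations. At 48 min, glucose (10 mM final), oligomycin (1 μg/mL final) and 2-DG (50 mM final) were injected in sequence.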

[21] = Metabolic stability in rat hepatocytes; format: ADME, cell-based, Hepatocyte
[22] = In vivo inhibition of LDH in human A673 cells xenografted athymic nude CrTac:NCr-Foxn1nu mouse assessed as reduction in tumor LDH activity at 50 mg/kg, iv after 6 hrs by UV-VIS spectrometric method relative to control; format: functional
Outline: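 Female athymic nude mice carried SQ A673 flank xenografts (2 million cells) and received a single IV dose of 50 mg/kg in PBS-based vehicle. Four mice per time point were sacrificed at 1, 3, 6 and 24 h. Frozen tumor (10–50 mg) was pulverized and lysed in PBS pH 7.4 with 0.1% Triton X-100 on ice for 1 h. Cleared lysate (10–20 μg) was assayed with 10 mM pyruvate and 0.3 mM final NADH, reading NADH oxidation at 340 nm at 37 °C.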

[23] = Half life in mouse liver microsomes at 1 uM in presence of NADPH by LC-MS/MS; format: ADME, Microsome; outline: as §2
A673 = assay: Cytotoxicity against human A673 cells assessed as reduction in cell viability after 48 hrs by CellTiter-Glo assay; format: functional, cell-based; conditions: A673, 48 h
[24] = target: T1, L-lactate dehydrogenase A chain; assay: Inhibition of GS[HiBiT]GS-tagged LDHA (unknown origin) expressed in HEK-293T cells measured after 1 hr by […]; format: cell-based
Outline: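 HEK293T cells were transiently transfected for 24 h with CMV-driven LDHA carrying a C-terminal GS[HiBiT]GS tag, then reseeded at 2500 cells/well in DPBS with Ca/Mg and 1 g/L glucose. […] Cells were lysed with NP40, and 11S (100 nM final) plus furimazine was added.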

[25] = Metabolic stability in mouse hepatocytes; format: ADME, cell-based, Hepatocyte; outline: as §2
Homo sapiens = organism: Homo sapiens; assay: Inhibition of LDH in human A673 cells assessed as decrease in extracellular acidification rate at 0.5 to 5 uM preincubated for 1 hr followed by subsequent injections of glucose/oligomycin at 48 mins by seahorse XF GST based assay; format: cell-based; conditions: dose microM 0.5-5, time 108.0 min; outline: as §3
[26] = target: T1, L-lactate dehydrogenase A chain; assay: Inhibition of LDHA in human MIA PaCa-2 cells assessed as decrease in lactate production incubated for 2 hrs by lactate oxidase-coupled fluorescence based assay; format: cell-based

Sequence of L-lactate dehydrogenase B chain (Homo sapiens) (P07195 2-334 limits assumed): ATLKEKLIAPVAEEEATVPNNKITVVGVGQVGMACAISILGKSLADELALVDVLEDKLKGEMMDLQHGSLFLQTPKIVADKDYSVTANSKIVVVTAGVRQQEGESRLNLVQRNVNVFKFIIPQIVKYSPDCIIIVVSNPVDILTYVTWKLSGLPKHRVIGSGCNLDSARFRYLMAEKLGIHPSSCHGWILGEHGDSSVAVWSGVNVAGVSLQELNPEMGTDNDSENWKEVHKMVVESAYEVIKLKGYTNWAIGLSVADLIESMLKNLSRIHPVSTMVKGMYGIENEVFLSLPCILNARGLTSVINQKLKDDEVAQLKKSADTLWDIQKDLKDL
Sequence of Voltage-gated inwardly rectifying potassium channel KCNH2 (Q12809 whole entry): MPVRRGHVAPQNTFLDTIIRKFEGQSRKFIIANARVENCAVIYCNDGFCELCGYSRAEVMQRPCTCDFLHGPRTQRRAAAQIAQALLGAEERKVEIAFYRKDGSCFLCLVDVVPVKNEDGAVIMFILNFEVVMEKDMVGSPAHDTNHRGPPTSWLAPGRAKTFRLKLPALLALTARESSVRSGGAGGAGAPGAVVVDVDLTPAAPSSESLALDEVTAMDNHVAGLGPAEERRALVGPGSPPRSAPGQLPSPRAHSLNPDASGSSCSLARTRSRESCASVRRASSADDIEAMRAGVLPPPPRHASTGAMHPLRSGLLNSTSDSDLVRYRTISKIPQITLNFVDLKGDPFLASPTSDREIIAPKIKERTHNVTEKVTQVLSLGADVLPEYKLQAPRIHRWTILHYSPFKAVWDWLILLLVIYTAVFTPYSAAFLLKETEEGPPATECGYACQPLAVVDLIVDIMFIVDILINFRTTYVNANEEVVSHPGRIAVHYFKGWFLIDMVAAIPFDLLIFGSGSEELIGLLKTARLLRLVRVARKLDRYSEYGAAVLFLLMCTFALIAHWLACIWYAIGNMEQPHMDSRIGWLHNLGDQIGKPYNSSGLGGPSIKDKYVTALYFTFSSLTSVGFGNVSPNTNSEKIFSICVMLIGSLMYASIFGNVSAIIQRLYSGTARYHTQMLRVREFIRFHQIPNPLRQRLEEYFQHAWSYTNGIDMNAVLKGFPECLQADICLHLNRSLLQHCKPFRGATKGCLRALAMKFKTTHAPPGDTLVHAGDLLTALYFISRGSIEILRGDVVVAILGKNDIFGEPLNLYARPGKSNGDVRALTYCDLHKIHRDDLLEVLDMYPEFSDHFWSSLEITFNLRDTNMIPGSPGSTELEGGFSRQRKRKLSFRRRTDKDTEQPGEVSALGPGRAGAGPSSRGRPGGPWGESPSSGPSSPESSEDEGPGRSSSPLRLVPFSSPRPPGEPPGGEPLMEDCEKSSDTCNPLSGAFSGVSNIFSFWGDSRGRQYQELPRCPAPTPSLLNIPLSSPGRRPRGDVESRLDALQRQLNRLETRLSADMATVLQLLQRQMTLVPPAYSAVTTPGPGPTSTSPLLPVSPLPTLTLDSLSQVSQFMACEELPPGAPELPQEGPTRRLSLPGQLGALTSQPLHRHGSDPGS

Row | SMILES | solubility kinetic at 6 h, 150 µM [1] | Vdss [2] | IC50 (MIA PaCa-2) | Activity [3] | INH [4] | inhibition (Sus scrofa) | IC50 [5] | half-life at 1 µM [6] | half-life [7] | beta t1/2 [8] | Cmax [9] | inhibition [10] | half-life [11] | half-life [12] | Fu [13] | Kd [14] | half-life at 1 µM [15] | permeability [16] | half-life [17] | Activity (Cytochrome P450) | further results
1 | Cc1ccc(C#Cc2cc(-c3nn(-c4nc(C(=O)O)cs4)c(CC4CC4)c3Cc3ccc(S(N)(=O)=O)c(F)c3)ccc2F)s1 | > 70 µg/mL | 1.79 L/kg | 257 nM | Non-Toxic | > 10 µM | inactive | 57 nM | > 2 h | > 2 h | 5.2 h | 41800 ng/mL | Active | > 2 h | > 2 h | 0.7% | 0.0667 nM | > 2 h | 16 10^-6 cm/s | > 2.5 h | Not Active | AUClast [18]: 10570 ng·h/mL; IC50 [19]: 873 nM; inhibition [20]: Active; half-life [21]: > 2.5 h; inhibition in vivo at 50 mg/kg [22]: 60%; half-life at 1 µM [23]: > 2 h; IC50 (A673): 119 nM; IC50 [24]: 106 nM; half-life [25]: > 2.5 h; inhibition (Homo sapiens): inactive; IC50 [26]: 403 nM
2 | Cc1ccc(C#Cc2cccc(-c3nn(-c4nc(C(=O)O)cs4)c(CC4CC4)c3Cc3ccc(S(N)(=O)=O)c(F)c3)c2)s1 | > 70 µg/mL | 1.7 L/kg | 347 nM | Non-Toxic | > 10 µM | inactive | 40 nM | > 2 h | > 2 h | 5.3 h | 33800 ng/mL | Active | > 2 h | > 2 h | 4.4% | 0.0634 nM | > 2 h | 9.6 10^-6 cm/s | > 2.5 h | Not Active | AUClast [18]: 16530 ng·h/mL; IC50 [19]: 760 nM; inhibition [20]: Active; half-life [21]: > 2.5 h; inhibition in vivo at 50 mg/kg [22]: 80%; half-life at 1 µM [23]: > 2 h; IC50 (A673): 105 nM; IC50 [24]: 119 nM; half-life [25]: > 2.5 h; inhibition (Homo sapiens): inactive; IC50 [26]: 367 nM
